The text below walks through data of ChEMBL document CHEMBL1154841, “Cytotoxic triterpene dilactones from the stems of Kadsura ananosma” (J Nat Prod, 2010).

The structures appear in SMILES notation. Where only a bound is given, the exact number is not on record here.

What all share (type): functional, cell-based
The subject of one experiment is HL-60. As to the kind of experiment: Cytotoxicity against human HL60 cells after 48 hrs by MTT assay. As to conditions: HL-60, 48 h. In a few lines:
(§1)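 Cells grown in RPMI-1640 or DMEM with 10% fetal bovine serum, 37 °C, 5% CO2. Seeded at 1 × 10^5 cells/mL; adherent lines attached 12 h before dosing, suspension cells (HL-60) seeded at dosing. Compound given at various concentrations in triplicate for 48 h; 10-hydroxycamptothecin positive control. MTT 4 h at 37 °C, lysis in 20% SDS-50% DMF, formazan read at 595 nm.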

The test system of a further experiment is SMMC-7721. The experiment is described as follows: Cytotoxicity against of human SMMC7721 cells after 48 hrs by MTT assay. As to conditions: SMMC-7721, 48 h. In a few lines: as §1
The test system of a further experiment is A549. The experiment is described as follows: Cytotoxicity against human A549 cells after 48 hrs by MTT assay. The note with it: A549, 48 h. In a few lines:
as §1

The subject of a further experiment is PANC-1. The experiment is described as follows: Cytotoxicity against human PANC1 cells after 48 hrs by MTT assay. As to conditions: PANC-1, 48 h. In a few lines:
as §1

For another experiment, the system named is SK-BR-3. The experiment is described as follows: Cytotoxicity against human SK-BR-3 cells after 48 hrs by MTT assay. The note with it: SK-BR-3, 48 h. In a few lines: as §1

As to `C=C1C([C@@H](C)[C@H]2CC=C(C)C(=O)O2)=CC[C@]2(C)[C@H]1C[C@]1(O)C=C3C=CC(=O)OC(C)(C)[C@@H]3CC[C@@H]21` [LONGIPEDLACTONE A], the IC50 was 3.5 µM in the experiment on HL-60; greater than 10 µM with SMMC-7721; greater than 10 µM in the experiment on A549; greater than 10 µM in the experiment on PANC-1; greater than 10 µM with SK-BR-3.

Regarding `C=C1C([C@@H](C)[C@H]2CC=C(C)C(=O)O2)=CC[C@]2(C)[C@H]1C[C@]1(O)C=C3C=CC(=O)OC(C)(C)[C@@H]3[C@H](OC(C)=O)C[C@@H]21` [LOGIPEDLACTONE J], the IC50 in the experiment with HL-60 is 2 µM; in the experiment with SMMC-7721 it was greater than 10 µM; in the experiment on A549 it was greater than 10 µM; with PANC-1, 5.3 µM; with SK-BR-3, 2.8 µM.

In the case of `C=C1[C@@H]2C[C@]3(O)[C@H]4O[C@]45C=CC(=O)OC(C)(C)[C@@H]5[C@H](OC(C)=O)C[C@H]3[C@]2(C)CC[C@@]1(O)[C@@H](C)[C@H]1CC=C(C)C(=O)O1` [LONGIPEDLACTONE P], the IC50 in the experiment with HL-60, in the experiment with SMMC-7721, in the experiment on A549, in the experiment with PANC-1 and with SK-BR-3 was greater than 10 µM each time.

For `C=C1C([C@@H](C)[C@H]2CC=C(C)C(=O)O2)=CC[C@]2(C)[C@H]1C[C@]1(O)[C@H]3O[C@]34C=CC(=O)OC(C)(C)[C@@H]4CC[C@@H]21` [LONGIPEDLACTONE D], the IC50 in the experiment with HL-60, with SMMC-7721, in the experiment with A549, with PANC-1 and in the experiment on SK-BR-3 was greater than 10 µM each time.

Take `C=C1[C@@H]2C[C@]3(O)C=C4C=CC(=O)OC(C)(C)[C@@H]4[C@H](OC(C)=O)C[C@H]3[C@]2(C)CC[C@@]1(O)[C@@H](C)[C@H]1CC=C(C)C(=O)O1` [LONGIPEDLACTONE M]: the IC50 in the experiment on HL-60 was 4.1 µM; with SMMC-7721, greater than 10 µM; in the experiment on A549, greater than 10 µM; in the experiment with PANC-1, greater than 10 µM; with SK-BR-3 it was greater than 10 µM.

Take `C=C1C([C@@H](C)[C@H]2CC=C(C)C(=O)O2)=CC[C@]2(C)[C@H]1C[C@]1(O)[C@H]3O[C@]34C=CC(=O)OC(C)(C)[C@@H]4[C@H](OC(C)=O)C[C@@H]21` [LONGIPEDLACTONE N]: the IC50 with HL-60, in the experiment on SMMC-7721, in the experiment with A549, with PANC-1 and with SK-BR-3 was greater than 10 µM each time.

Turning to `C=C1[C@H]([C@@H](C)[C@H]2CC=C(C)C(=O)O2)CC[C@@]2(C)[C@@H]3C[C@@H](OC(C)=O)[C@H]4C(C)(C)OC(=O)C[C@H]5OO[C@]3(C[C@@H]12)C[C@]54O` [LONGIPEDLACTONE K], the concentration for half-maximal inhibition (IC50) with HL-60, in the experiment on SMMC-7721, with A549, with PANC-1 and in the experiment with SK-BR-3 was greater than 10 µM throughout.

With `C=C1[C@H]([C@@H](C)[C@H]2CC=C(C)C(=O)O2)CC[C@]2(C)[C@H]1C[C@]1(O)C=C3C=CC(=O)OC(C)(C)[C@@H]3[C@H](OC(C)=O)C[C@@H]21` [LONGIPEDLACTONE L], the IC50 with HL-60 is 7.3 µM; in the experiment on SMMC-7721, greater than 10 µM; in the experiment with A549, greater than 10 µM; in the experiment with PANC-1, greater than 10 µM; with SK-BR-3, greater than 10 µM.

For the compound `C=C1[C@@H]2C[C@]3(O)[C@H]4O[C@]45C=CC(=O)OC(C)(C)[C@@H]5[C@H](O)C[C@H]3[C@]2(C)CC[C@@]1(O)[C@@H](C)[C@H]1CC=C(C)C(=O)O1` [LONGIPEDLACTONE I], the IC50 in the experiment with HL-60, in the experiment on SMMC-7721, in the experiment with A549, in the experiment with PANC-1 and in the experiment on SK-BR-3 was greater than 10 µM each time.

As to `C=C1C([C@@H](C)[C@H]2CC=C(C)C(=O)O2)=CC[C@]2(C)[C@H]1C[C@]1(O)C=C3C=CC(=O)OC(C)(C)[C@@H]3[C@H](O)C[C@@H]21` [LONGIPEDLACTONE F], the IC50 with HL-60 is 2.3 µM; with SMMC-7721, greater than 10 µM; in the experiment on A549 it was greater than 10 µM; in the experiment on PANC-1 it was 8.8 µM; in the experiment on SK-BR-3 it was 7.4 µM.

As for `C=C1C([C@@H](C)[C@H]2CC=C(C)C(=O)O2)=CC[C@]2(C)[C@H]1C[C@]1(O)[C@H]3O[C@]34C=CC(=O)OC(C)(C)[C@@H]4[C@H](O)C[C@@H]21` [LONGIPEDLACTONE G], the IC50 in the experiment on HL-60, in the experiment with SMMC-7721, with A549, in the experiment with PANC-1 and in the experiment on SK-BR-3 was greater than 10 µM throughout.
